Results published in ChEMBL document CHEMBL1140172, “5-N-methylated quindoline derivatives as telomeric g-quadruplex stabilizing ligands: effects of 5-N positive charge on quadruplex binding affinity and cell proliferation” (J Med Chem, 2008).
pIC50: −log10 of the molar value. The source made the active and inactive calls. No cut-off for these calls is given here.

Assays:
[1] = Inhibition of amplification of synthetic HTG21 telomere assessed as G-quadruplex stabilization by PCR
Procedure, shortened: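 PCR stop assay with HTG21 and its partial complementary oligonucleotide (10 pmol each), 0.16 mM dNTP, 2.5 U Taq and test compound. Program: 94 °C for 3 min, then 30 cycles of 94/58/72 °C for 30 s each. Products run on 15% native PAGE and silver stained. IC50 taken from band optical density as 50% inhibition of PCR.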

[2] = Binding affinity to synthetic HTG21 telomere assessed as conversion of preformed hybrid-type G-quadruplex to antiparallel G-quadruplex structure at 5 uM in presence of K+ ions by CD spectroscopy
Procedure, shortened: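 CD on HTG21 at 5 µM strand in 10 mM Tris-HCl pH 7.4 with 100 mM KCl. Sample heated to 95 °C for 5 min, slowly cooled, held at 4 °C overnight. Titrated with 0–5 mol equiv compound. Scans from 230–450 nm at 25 °C, buffer baseline subtracted, at least three scans averaged.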

[3] = Binding affinity to synthetic HTG21 telomere by competition dialysis method
Procedure, shortened: (§1)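 Competition dialysis, Tris-HCl 10 mM pH 7.4 with 100 mM NaCl. Each nucleic acid (0.5 mL, 45 µM monomeric unit) in a 1000 MWCO dialysis unit, all dialyzed together against a common ligand solution for 24 h at room temperature. DNA samples brought to 1% SDS. Total ligand in each tube and free ligand in dialysate read by absorbance (425 or 415 nm). Bound = total − free.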

[4] = target: Telomerase reverse transcriptase (Homo sapiens, UniProt O14746); test: Inhibition of telomerase in human MCF7 cells by cell-free telomerase repeat amplification protocol assay
Telomerase reverse transcriptase, sequence (O14746 whole entry): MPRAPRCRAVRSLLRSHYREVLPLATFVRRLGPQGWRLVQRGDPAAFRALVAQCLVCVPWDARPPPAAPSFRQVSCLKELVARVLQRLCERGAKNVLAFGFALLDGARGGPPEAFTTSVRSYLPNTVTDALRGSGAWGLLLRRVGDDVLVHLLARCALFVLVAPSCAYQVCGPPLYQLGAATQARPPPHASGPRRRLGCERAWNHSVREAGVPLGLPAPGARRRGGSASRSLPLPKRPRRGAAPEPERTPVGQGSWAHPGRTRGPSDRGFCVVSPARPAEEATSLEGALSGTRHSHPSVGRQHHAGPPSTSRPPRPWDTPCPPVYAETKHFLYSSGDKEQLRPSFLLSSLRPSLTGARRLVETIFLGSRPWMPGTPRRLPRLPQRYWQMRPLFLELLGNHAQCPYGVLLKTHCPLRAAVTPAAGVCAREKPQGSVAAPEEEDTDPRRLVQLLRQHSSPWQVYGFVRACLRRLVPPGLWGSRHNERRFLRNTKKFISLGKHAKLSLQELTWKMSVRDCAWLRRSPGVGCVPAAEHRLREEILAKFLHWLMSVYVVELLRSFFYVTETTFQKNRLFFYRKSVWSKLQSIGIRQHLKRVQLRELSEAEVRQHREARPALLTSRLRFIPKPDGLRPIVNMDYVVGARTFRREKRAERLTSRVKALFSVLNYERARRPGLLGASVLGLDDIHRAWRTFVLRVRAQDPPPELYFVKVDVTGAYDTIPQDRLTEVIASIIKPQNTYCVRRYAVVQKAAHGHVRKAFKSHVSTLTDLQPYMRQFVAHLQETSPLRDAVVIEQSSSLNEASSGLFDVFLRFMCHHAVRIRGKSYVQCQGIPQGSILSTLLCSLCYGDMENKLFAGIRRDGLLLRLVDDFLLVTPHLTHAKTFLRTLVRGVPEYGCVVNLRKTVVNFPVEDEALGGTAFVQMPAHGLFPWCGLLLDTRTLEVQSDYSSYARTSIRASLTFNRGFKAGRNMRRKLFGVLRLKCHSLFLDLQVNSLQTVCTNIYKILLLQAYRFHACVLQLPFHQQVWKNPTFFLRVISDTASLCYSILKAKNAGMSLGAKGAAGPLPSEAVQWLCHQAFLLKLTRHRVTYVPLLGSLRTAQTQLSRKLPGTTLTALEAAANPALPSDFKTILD
Procedure, shortened: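 Modified TRAP using 100 ng of MCF-7 extract in 20 mM Tris-HCl pH 8.0 with 63 mM KCl, 1.5 mM MgCl2, 1 mM EGTA, 50 µM dNTPs, primers TSG4/TS/CXext/NT and a TSNT internal control. Compound or water added, 30 min elongation at 30 °C, then 30 PCR cycles. Read-out by 10% native PAGE with silver stain; TelIC50 from band optical density.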

[5] = Binding affinity to synthetic Pu27 oligonucleotide by competition dialysis method; procedure, shortened: as §1
[6] = Binding affinity to synthetic HT7 oligonucleotide by competition dialysis method; procedure, shortened: as §1
[7] = Binding affinity to synthetic HTG21 telomere assessed as change in G-qudraplex DNA melting temperature at 1 uM by FRET method
[8] = test system: CA46; test: Growth inhibition in human CA46 cells at 0.06 uM after 12 days; assay type: functional, cell-based
Procedure, shortened: (§2)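 Long-term culture: 1.0 × 10^5 cells per flask with ligand at 0.03 or 0.06 µM, or 0.1% DMSO. Every 4 days cells were counted and reseeded at 1.0 × 10^5 with fresh treatment, for 16 days. Each point done three times.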

[9] = test system: CA46; test: Induction of senescence in human CA46 cells at 0.06 uM administered continuously for 16 days by senescence-associated beta-galactosidase assay; assay type: functional, cell-based
Procedure, shortened: (§3)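 Cells were treated continuously with 0.06 µM ligand or 0.1% DMSO for 16 days. They were fixed in 2% formaldehyde/0.2% glutaraldehyde for 15 min at room temperature, washed in PBS, and stained overnight at 37 °C with 1 mg/mL X-Gal stain solution.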

[10] = test system: HL-60; test: Growth inhibition in human HL60 cells assessed as increase in population doubling time at 0.03 uM; assay type: functional, cell-based; procedure, shortened: as §2
[11] = test system: CA46; test: Decrease in telomere length in human CA46 cells at 0.06 uM after 16 days by telomeric restriction fragment length assay; assay type: functional, cell-based
Procedure, shortened: (§4)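 Cells were reseeded every 4 days with continuous compound or 0.1% DMSO for 16 days. Genomic DNA was cut with HinfI/RsaI and run on 0.8% agarose. It was then Southern blotted and probed with a DIG-labelled telomeric repeat probe, detected by anti-DIG alkaline phosphatase chemiluminescence to give TRF length.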

[12] = test system: HL-60; test: Cytotoxicity against human HL60 cell after 48 hrs by MTT assay; assay type: functional, cell-based; details: HL-60, 48 h
Procedure, shortened: (§5)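 MTT assay: cells seeded at 1.0 × 10^3 per well in RPMI-1640 with 10% FBS and exposed to a range of ligand concentrations for 48 h at 37 °C, 5% CO2. MTT added for 4 h, formazan dissolved in DMSO, OD read at 570 nm. Each dose run in triplicate; IC50 from mean OD versus concentration curves.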

[13] = test system: HL-60; test: Decrease in telomere length in human HL60 cells at 0.06 uM after 16 days by telomeric restriction fragment length assay; assay type: functional, cell-based; procedure, shortened: as §4
[14] = test system: CA46; test: Cytotoxicity against human CA46 cell after 48 hrs by MTT assay; assay type: functional, cell-based; details: CA46, 48 h; procedure, shortened: as §5
[15] = test system: HL-60; test: Induction of senescence in human HL60 cells at 0.06 uM administered continuously for 16 days by senescence-associated beta-galactosidase assay; assay type: functional, cell-based; procedure, shortened: as §3
[16] = test system: HL-60; test: Growth inhibition in human HL60 cells at 0.06 uM after 12 days; assay type: functional, cell-based; procedure, shortened: as §2
[17] = Binding affinity to synthetic [d(T2AG3)] oligonucleotide assessed as increase in DNA melting temperature by NMR spectroscopy
Procedure, shortened: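 1H NMR thermal denaturation of d(T2AG3) at 0.5 mM in 90% H2O/10% D2O with 150 mM KCl and 25 mM potassium phosphate pH 7.0. Spectra recorded every 5 °C from 25–90 °C after 15 min equilibration at each step, Watergate water suppression.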

[18] = test system: HL-60; test: Decrease in telomere length in human HL60 cells at 0.03 uM after 16 days by telomeric restriction fragment length assay; assay type: functional, cell-based; procedure, shortened: as §4
[19] = test system: CA46; test: Growth inhibition in human CA46 cells assessed as increase in population doubling time at 0.03 uM; assay type: functional, cell-based; procedure, shortened: as §2
[20] = Binding affinity to synthetic [d(T2AG3)] oligonucleotide by NMR spectroscopy
Procedure, shortened: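 1H NMR titration at 25 °C of HPLC-purified d(T2AG3) at 0.5 mM in 90% H2O/10% D2O with 150 mM KCl and 25 mM potassium phosphate pH 7.0. Watergate water suppression; imino proton shifts monitored.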

| Structure (SMILES) | pIC50 [1] | Activity [2] | pIC50 [4] | ΔTm [7] [°C] | other results |
| --- | --- | --- | --- | --- | --- |
| CN(C)CCCNc1c2ccccc2[n+](C)c2c1[nH]c1ccccc12 | 5.35 | Active | 6.66 | 17 | Activity [3]: Active; Activity [5]: Active; Activity [6]: Active |
| CCN(CC)CCNc1c2ccccc2[n+](C)c2c1[nH]c1ccc(F)cc12 | 4.74 | Active | – | 12 | – |
| CN(C)CCNc1c2ccccc2[n+](C)c2c1[nH]c1ccccc12 | 4.99 | Active | – | 13 | – |
| C[n+]1c2ccccc2c(NCCO)c2oc3ccccc3c21 | < 4.70 | Active | – | 4 | – |
| C[n+]1c2ccccc2c(NCCCO)c2[nH]c3ccccc3c21 | < 4.70 | Active | – | 7 | – |
| CCN(CC)CCNc1c2ccccc2[n+](C)c2c1oc1ccccc12 | 4.89 | Active | – | 12 | – |
| CN(C)CCNc1c2ccccc2[n+](C)c2c1[nH]c1c(F)cc(F)cc12 | < 4.70 | Active | – | 11 | – |
| CN(C)CCCNc1c2ccccc2[n+](C)c2c1[nH]c1ccc(F)cc12 | 5.10 | Active | 6.51 | 14 | Activity [8]: Active; Activity [9]: Active; Activity [10]: Active; Activity [11]: Active; pIC50 [12]: 5.92; Activity [13]: Active; pIC50 [14]: 5.87; Activity [15]: Active; Activity [16]: Active; ΔTm [17]: 25 °C; Activity [18]: Active; Activity [19]: Active; Activity [20]: Active |
| C[n+]1c2ccccc2c(NCCN2CCOCC2)c2[nH]c3ccccc3c21 | < 4.70 | Active | – | 10 | – |
| CN(C)CCNc1c2ccccc2[n+](C)c2c1[nH]c1ccc(F)cc12 | 4.89 | Active | – | 14 | – |
| C[n+]1c2ccccc2c(NCCO)c2[nH]c3ccccc3c21 | < 4.70 | Active | – | 5 | – |
| CCN(CC)CCCNc1c2ccccc2[n+](C)c2c1[nH]c1c(F)cc(F)cc12 | 5.26 | Active | 6.57 | 15 | – |
| C[n+]1c2ccccc2c(NCCCN2CCOCC2)c2oc3ccccc3c21 | 4.74 | Active | – | 13 | – |
| C[n+]1c2ccccc2c(NCCCN2CCOCC2)c2[nH]c3ccccc3c21 | < 4.70 | Active | – | 12 | – |
| CN(C)CCCNc1c2ccccc2[n+](C)c2c1oc1ccccc12 | 5.21 | Active | 6.43 | 14 | – |
| CCN(CC)CCNc1c2ccccc2[n+](C)c2c1[nH]c1ccccc12 | 4.92 | Active | – | 12 | – |
| CCN(CC)CCCNc1c2ccccc2[n+](C)c2c1[nH]c1ccc(F)cc12 | 5.30 | Active | 6.70 | 18 | – |
| CN(C)CCNc1c2ccccc2[n+](C)c2c1oc1ccccc12 | 4.94 | Active | – | 11 | – |
| C[n+]1c2ccccc2c(NCCCO)c2oc3ccccc3c21 | < 4.70 | Active | – | 10 | – |
| CCN(CC)CCCNc1c2ccccc2[n+](C)c2c1[nH]c1ccccc12 | 5.29 | Active | 6.80 | 19 | – |
| CCN(CC)CCCNc1c2ccccc2[n+](C)c2c1oc1ccccc12 | 5.24 | Active | – | 15 | – |
| CN(C)CCCNc1c2ccccc2[n+](C)c2c1[nH]c1c(F)cc(F)cc12 | 5.05 | Active | 6.40 | 15 | – |
| C[n+]1c2ccccc2c(NCCN2CCOCC2)c2oc3ccccc3c21 | < 4.70 | Active | – | 9 | – |
| CN(C)CCCNc1c2ccccc2nc2c1[nH]c1ccccc12 | < 4.70 | – | 6.20 | 9 | – |
| CCN(CC)CCNc1c2ccccc2[n+](C)c2c1[nH]c1c(F)cc(F)cc12 | 4.82 | Active | – | 11 | – |
